Laboratory results published in ChEMBL document CHEMBL4428054, “Synthesis of Fluorescent Binaphthyl Amines That Bind c-MYC G-Quadruplex DNA and Repress c-MYC Expression” (J Med Chem, 2016).
Active and inactive are the calls of the source. No cut-off for these calls is given here.

What was measured:
unidentified [1] = assay: Selectivity for 5'-FAM and 3'-TAMRA-labeled c-MYC G-quadruplex (unknown origin) over 5'-FAM and 3'-TAMRA-labeled c-KIT2 G-quadruplex (unknown origin)
Quadruplex DNA [2] = assay: Stabilization of c-MYC G-quadruplex in human HeLa cells assessed as reduction in c-MYC mRNA level at 5 uM incubated for 24 hrs by RT-PCR method; type: cell-based; design: scale not given: the % may be the effect or the level left
How it was run: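 qRT-PCR on HeLa cells treated 24 h at 1.0, 2.5 or 5.0 μM. c-MYC mRNA was normalised to GAPDH and compared with 0.1% DMSO-treated control.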

Quadruplex DNA [3] = assay: Binding affinity to pre-annealed c-MYC G-quadruplex (unknown origin) assessed as hypochromacity at 20 uM in 10 mM Tris.HCl buffer containing 100 mM KCl at pH 7.4 by UV/Visible spectroscopy; type: nucleic-acid assay; conditions: unidentified
How it was run: (§1)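 UV–vis titration of 20 μM ligand with preannealed c-MYC quadruplex (0–1.4 equiv) in 100 mM KCl, 10 mM Tris·HCl, pH 7.4. Hypochromicity was followed at the 362 nm ligand band, because the 298 nm band overlaps DNA absorbance. Kd was fitted with the Hill 1 equation.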

Quadruplex DNA [4] = assay: Stabilization of 5'-FAM and 3'-TAMRA-labeled c-KIT1 G-quadruplex (unknown origin) assessed as change in melting temperature at 1 uM by FRET assay; type: nucleic-acid assay; conditions: unidentified
How it was run: (§2)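 FRET melting of dual-labelled (5′-FAM/3′-TAMRA) promoter quadruplexes or duplex in 60 mM potassium cacodylate buffer, pH 7.4. ΔTm is taken against ligand-free Tm. The ligand was tested across a concentration series. Maximum measurable Tm is 93 °C.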

Quadruplex DNA [5] = assay: Binding affinity to pre-annealed k-RAS G-quadruplex (unknown origin) in 100 mM KCl, 10 mM Tris.HCl at pH 7.4 by fluorescence spectroscopy relative to untreated control; type: nucleic-acid assay, unidentified
How it was run: (§3)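 Fluorescence titration in 100 mM KCl, 10 mM Tris·HCl, pH 7.4. Excitation was 350 nm and emission was read at the 430 nm maximum. Ligand (1 μM for c-MYC) was titrated with increasing quadruplex or ds DNA, up to 20 equiv. Change in intensity was scored, and Kd was derived from the titration curves.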

Quadruplex DNA [6] = assay: Stabilization of 5'-FAM and 3'-TAMRA-labeled c-MYC G-quadruplex (unknown origin) assessed as change in melting temperature at 1 uM in presence of 100 nM to 10 uM dsDNA by FRET assay; type: nucleic-acid assay; conditions: unidentified
Quadruplex DNA [7] = assay: Binding affinity to pre-annealed c-KIT1 G-quadruplex (unknown origin) in 100 mM KCl, 10 mM Tris.HCl at pH 7.4 by fluorescence spectroscopy relative to untreated control; type: nucleic-acid assay, unidentified; how it was run: as §3
Quadruplex DNA [8] = assay: Stabilization of 5'-FAM and 3'-TAMRA-labeled c-KIT2 G-quadruplex (unknown origin) assessed as change in melting temperature at 1 uM by FRET assay; type: nucleic-acid assay; conditions: unidentified; how it was run: as §2
dsDNA [9] = assay: Binding affinity to dsDNA (unknown origin) in 10 mM Tris.HCl buffer containing 100 mM KCl at pH 7.4 by UV/Visible spectroscopy; type: nucleic-acid assay
Quadruplex DNA [10] = assay: Binding affinity to pre-annealed c-KIT2 G-quadruplex (unknown origin) in 100 mM KCl, 10 mM Tris.HCl at pH 7.4 by fluorescence spectroscopy relative to untreated control; type: nucleic-acid assay, unidentified; how it was run: as §3
Quadruplex DNA [11] = assay: Binding affinity to pre-annealed c-MYC G-quadruplex (unknown origin) in 100 mM KCl, 10 mM Tris.HCl at pH 7.4 by fluorescence spectroscopy relative to untreated control; type: nucleic-acid assay, unidentified; how it was run: as §3
dsDNA [12] = assay: Stabilization of 5'-FAM and 3'-TAMRA-labeled dsDNA (unknown origin) assessed as change in melting temperature at 1 uM by FRET assay; type: nucleic-acid assay; how it was run: as §2
[13] = Drug localization in nucleus of human HeLa cells at 5 uM incubated for 2 hrs by fluorescence microscopy; type: ADME, subcellular
How it was run: (§4)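 Intrinsic ligand fluorescence imaged by fluorescence microscopy in HeLa cells after 2 h at 5.0 μM. Merged images were used to assign nuclear versus cytoplasmic localisation.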

Quadruplex DNA [14] = assay: Stabilization of 5'-FAM and 3'-TAMRA-labeled c-KIT2 G-quadruplex (unknown origin) assessed as change in melting temperature at 1 uM in presence of 100 nM to 10 uM dsDNA by FRET assay; type: nucleic-acid assay; conditions: unidentified
Quadruplex DNA [15] = assay: Stabilization of 5'-FAM and 3'-TAMRA-labeled c-KIT1 G-quadruplex (unknown origin) assessed as change in melting temperature at 1 uM in presence of 100 nM to 10 uM dsDNA by FRET assay; type: nucleic-acid assay; conditions: unidentified
Quadruplex DNA [16] = assay: Stabilization of 5'-FAM and 3'-TAMRA-labeled k-RAS G-quadruplex (unknown origin) assessed as change in melting temperature at 1 uM in presence of 100 nM to 10 uM dsDNA by FRET assay; type: nucleic-acid assay; conditions: unidentified
HeLa [17] = assay: Effect on GAPDH mRNA expression in human HeLa cells at 1 to 5 uM incubated for 24 hrs by RT-PCR method; type: ADME, cell-based
HeLa [18] = assay: Induction of apoptosis in human HeLa cells assessed as early apoptotic cells level at 5 uM incubated for 24 hrs by Annexin V-FITC staining based flow cytometry (reference value: 1.1%); type: functional
HeLa [19] = assay: Cell cycle arrest in human HeLa cells assessed as accumulation at S phase at 5 uM incubated for 24 hrs by propidium iodide staining based flow cytometry (reference value: 10.8%); type: functional
HeLa [20] = assay: Cytotoxicity against human HeLa cells incubated for 24 hrs by MTT assay; type: functional, cell-based
How it was run: (§5)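 MTT growth-inhibition assay in HeLa, A549 and mouse C2C12 cells. Cells given 0.1% DMSO served as control. IC50 values were reported.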

HeLa [21] = assay: Induction of apoptosis in human HeLa cells assessed as late apoptotic cells level at 5 uM incubated for 24 hrs by Annexin V-FITC staining based flow cytometry (reference value: 0.8%); type: functional
HeLa [22] = assay: Induction of apoptosis in human HeLa cells assessed as necrotic cells level at 5 uM incubated for 24 hrs by Annexin V-FITC staining based flow cytometry (reference value: 0.1%); type: functional
A549 = assay: Cytotoxicity against human A549 cells incubated for 24 hrs by MTT assay; type: functional, cell-based; conditions: A549, 24 h; how it was run: as §5
dsDNA [23] = assay: Binding affinity to 20 equivalents of dsDNA (unknown origin) in 100 mM KCl, 10 mM Tris.HCl at pH 7.4 by fluorescence spectroscopy relative to untreated control; type: nucleic-acid assay; how it was run: as §3
Quadruplex DNA [24] = assay: Binding affinity to c-MYC G-quadruplex (unknown origin) by 1H-NMR spectroscopy; type: nucleic-acid assay; conditions: unidentified
How it was run: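 1D 1H NMR of c-MYC quadruplex DNA at different ligand:DNA ratios, monitoring imino and aromatic regions against partial signal assignments. Chemical shift perturbation or line broadening was noted separately at ratios below 1 and at ratios of 1 or above.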

HeLa [25] = assay: Effect on GAPDH protein expression in human HeLa cells at 1 to 5 uM incubated for 24 hrs by Western blot method; type: ADME, cell-based
How it was run: (§6)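 Western blot of HeLa lysates after 24 h at 1, 2.5 or 5 μM, with DMSO control. c-MYC was probed, GAPDH served as loading control, and bands were quantified by densitometry.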

HeLa [26] = assay: Cell cycle arrest in human HeLa cells assessed as accumulation at G0/G1 phase at 5 uM incubated for 24 hrs by propidium iodide staining based flow cytometry (reference value: 61.5%); type: functional
[27] = Drug localization in cytoplasm of human HeLa cells at 5 uM incubated for 2 hrs by fluorescence microscopy; type: ADME, subcellular; how it was run: as §4
unidentified [28] = assay: Selectivity for 5'-FAM and 3'-TAMRA-labeled c-MYC G-quadruplex (unknown origin) over 5'-FAM and 3'-TAMRA-labeled k-RAS G-quadruplex (unknown origin)
Quadruplex DNA [29] = assay: Stabilization of c-MYC G-quadruplex in human HeLa cells assessed as reduction in c-MYC mRNA level at 5 uM incubated for 24 hrs by Western blot method; type: cell-based; design: scale not given: the % may be the effect or the level left; conditions: in the assay text read “c-MYC protein level” for “c-MYC mRNA level”; how it was run: as §6
[30] = Selectivity for 5'-FAM and 3'-TAMRA-labeled c-MYC G-qudaruplex (unknown origin) over 5'-FAM and 3'-TAMRA-labeled c-KIT1 G-qudaruplex (unknown origin)
HeLa [31] = assay: Cell cycle arrest in human HeLa cells assessed as accumulation at G2/M phase at 5 uM incubated for 24 hrs by propidium iodide staining based flow cytometry (reference value: 25.5%); type: functional
Quadruplex DNA [32] = assay: Binding affinity to pre-annealed c-MYC G-quadruplex (unknown origin) assessed as increase in fluorescence intensity at 1 uM in 100 mM KCl, 10 mM Tris.HCl at pH 7.4 by fluorescence spectroscopy relative to untreated control; type: nucleic-acid assay; conditions: unidentified; how it was run: as §3
Quadruplex DNA [33] = assay: Effect on parallel topology of c-MYC G-quadruplex (unknown origin) at 0 to 5 equivalent by CD spectroscopy; type: nucleic-acid assay; conditions: unidentified
Quadruplex DNA [34] = assay: Stabilization of 5'-FAM and 3'-TAMRA-labeled c-MYC G-quadruplex (unknown origin) assessed as change in melting temperature at 1 uM by FRET assay; type: nucleic-acid assay; conditions: unidentified; how it was run: as §2
Quadruplex DNA [35] = assay: Binding affinity to pre-annealed c-MYC G-quadruplex (unknown origin) in 10 mM Tris.HCl buffer containing 100 mM KCl at pH 7.4 by UV/Visible spectroscopy; type: nucleic-acid assay, unidentified; how it was run: as §1
dsDNA [36] = assay: Stabilization of 5'-FAM and 3'-TAMRA-labeled dsDNA (unknown origin) assessed as change in melting temperature at 5 uM by FRET assay; type: nucleic-acid assay; how it was run: as §2
HeLa [37] = assay: Induction of apoptosis in human HeLa cells assessed as viable cell level at 5 uM incubated for 24 hrs by Annexin V-FITC staining based flow cytometry; type: functional
HeLa [38] = assay: Cell cycle arrest in human HeLa cells assessed as accumulation at subG1 phase at 5 uM incubated for 24 hrs by propidium iodide staining based flow cytometry (reference value: 2.2%); type: functional
C2C12 = assay: Cytotoxicity against mouse C2C12 cells incubated for 24 hrs by MTT assay; type: cell-based; conditions: C2C12, 24 h; how it was run: as §5
Quadruplex DNA [39] = assay: Stabilization of 5'-FAM and 3'-TAMRA-labeled k-RAS G-quadruplex (unknown origin) assessed as change in melting temperature at 1 uM by FRET assay; type: nucleic-acid assay; conditions: unidentified; how it was run: as §2

Selectivity ratio (unidentified [1]): 3 to 5
Activity (Quadruplex DNA [3]): 37%
ΔTm (Quadruplex DNA [4]): 11 °C
Kd (Quadruplex DNA [5]): 11.4 to 13.8 µM
Activity (Quadruplex DNA [6]): Active
Kd (Quadruplex DNA [7]): 10.2 µM
ΔTm (Quadruplex DNA [8]): 15 °C
Activity (dsDNA [9]): inactive
Kd (Quadruplex DNA [10]): 11.1 µM
Kd (Quadruplex DNA [11]): 4.2 µM
ΔTm (dsDNA [12]): 2 °C
Drug uptake [13]: Active
Activity (Quadruplex DNA [14]): Active
Activity (Quadruplex DNA [15]): Active
Activity (Quadruplex DNA [16]): Active
Activity (dsDNA [23]): inactive
Activity (Quadruplex DNA [24]): Active
Drug uptake [27]: Active
Selectivity ratio (unidentified [28]): 3 to 5
Selectivity ratio [30]: 3 to 5
fold change (FC) (Quadruplex DNA [32]): 3.5
Activity (Quadruplex DNA [33]): inactive
ΔTm (Quadruplex DNA [34]): 23 °C
Kd (Quadruplex DNA [35]): 4.4 µM
Activity (dsDNA [36]): inactive
ΔTm (Quadruplex DNA [39]): 22 °C
Compound: CN(C)CCCn1cc(CNC(=O)c2ccc(Nc3ccc(-c4ccc(Nc5ccc(C(=O)NCc6cn(CCCN(C)C)nn6)cc5)c5ccccc45)c4ccccc34)cc2)nn1
Activity (Quadruplex DNA [2]): 58%
Activity (HeLa [17]): Non-Toxic
Activity (HeLa [18]): 55.9%
Activity (HeLa [19]): 4.2%
IC50 (HeLa [20]): 5.53 µM
Activity (HeLa [21]): 12%
Activity (HeLa [22]): 0.6%
IC50 (A549): ≥ 40 µM
Activity (HeLa [25]): Non-Toxic
Activity (HeLa [26]): 33.7%
Activity (Quadruplex DNA [29]): 68%
Activity (HeLa [31]): 29.9%
Activity (HeLa [37]): Active
Activity (HeLa [38]): 32.2%
IC50 (C2C12): ≥ 40 µM
